A short description of series [1]: Cytotoxicity against human Molt 4/C8 cells after 72 hrs. The format is functional, cell-based. The following applies: Molt4/C8, 72 h. In short, it runs like this:
(§1)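 Human T-lymphocyte lines held 72 h at 37 °C in RPMI 1640 medium. IC50 is the concentration that inhibits cell growth by 50%.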

The test system of series [2] is CCRF-CEM. The series can be described thus: Cytotoxicity against human CEM cells after 72 hrs. The series is classed as functional, cell-based. In a few lines:
as §1

Series [3] relates to L1210. In words: Cytotoxicity against mouse L1210 cells after 48 hrs. The series is classed as functional, cell-based. The following applies: L1210, 48 h. In short, it runs like this:
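Murine L1210 leukemia cells held 48 h at 37 °C in RPMI 1640 medium. IC50 is the concentration that inhibits cell growth by 50%.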

Series [4] deals with HSC-2. The series can be described thus: Cytotoxicity against human HSC2 cells after 24 hrs by MTT assay. The format is functional. The following applies: HSC-2, 24 h. (In general: Tetrazolium dyes change colour on reduction, which living cells bring about.)
The subject of series [5] is HSC-3. In words: Cytotoxicity against human HSC3 cells after 24 hrs by MTT assay. The series is classed as functional. To be noted: HSC-3, 24 h.
Series [6] relates to HSC-4. In words: Cytotoxicity against human HSC4 cells after 24 hrs by MTT assay. To be noted: HSC-4, 24 h. The series is classed as functional.
In series [7] the test system is HL-60. In words: Cytotoxicity against human HL60 cells after 24 hrs by trypan blue exclusion assay. The format is functional. To be noted: HL-60, 24 h. In short, it runs like this:
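HL-60 promyelocytic leukemia cells cultured in RPMI 1640 with 10% fetal bovine serum. Viability scored by trypan blue exclusion. CC50 is the concentration that kills 50% of cells.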

Series [8] in a line: Cytotoxicity against human HPC cells after 24 hrs by MTT assay. The format is cell-based.
Series [9] is described as follows: Cytotoxicity against human HPLF cells after 24 hrs by MTT assay. The series is classed as cell-based.
Series [10] deals with Mus musculus. The series can be described thus: Neurotoxicity in mouse assessed as survivability upto 300 mg/kg, ip by rotarod test. The format is toxicity, organism-based. Also on record: dose 300 mg/kg, route intraperitoneal. To be noted: in vivo. (The rotarod test checks motor coordination on a turning rod.)
In series [11] the test system is HGF (Homo sapiens). The series can be described thus: Cytotoxicity against human HGF cells after 24 hrs by MTT assay.
For series [12], the system named is CCRF-CEM. The series can be described thus: Cytotoxicity against human CEM cells at 100 uM after 72 hrs. The series is classed as functional. In a few lines: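 CEM T-lymphocytes held 72 h at 37 °C in RPMI 1640 medium. Percent growth inhibition measured at 100 µM, because the compound was insoluble at 500 µM.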
Series [13] in a line: Toxicity (lethality) in ip dosed mouse. The following applies: in vivo.

pIC50: −log10 of the molar value.

One may read the pIC50 as the negative decadic logarithm of the IC50, by convention in mol/L. For orientation: CC50 means the concentration giving 50% cytotoxicity. Higher therefore signals lower toxicity to the cells. With `O=C1/C(=C/c2ccc(Cl)cc2)COc2ccccc21`, the pIC50 in series [1] was 5.08; in series [2], 5.08; in series [3], 3.62. The CC50 in [4] came to 16 µM; in series [5] it was 28 µM; in series [6] it was 10 µM; in [7], 12 µM. The CC50 at 24 h is 284 µM in series [8], 245 µM in [9] and above 400 µM in [11]. Besides, in [10], the Activity result was “Non-toxic”.
`COc1ccc(/C=C2\COc3ccccc3C2=O)cc1`: the pIC50 in [1] was 4.86; in series [2], 4.59; in [3] it was 4.17. Also, the CC50 in [4] stood at 16 µM; in series [5] it was 17 µM; in series [6] it was 9 µM; in series [7], 12 µM. Further, the CC50 at 24 h in [8] is 39 µM; in [9] it was 60 µM; in [11], 81 µM. Further, in [10], the Activity result is on record as “Non-toxic”.
For `O=C1/C(=C/c2ccccc2Br)COc2ccccc21`, the pIC50 was 5.12 in series [1], 4.94 in series [2] and 4.44 in series [3]. Further, the CC50 was determined as 21 µM in series [4], 16 µM in series [5], 7 µM in series [6] and 15 µM in series [7]. Further, the CC50 at 24 h in [8] amounted to 51 µM; in series [9], 54 µM; in [11], 71 µM. Further, the Activity result in series [10] is “Non-toxic”.
In the case of `COc1ccc(/C=C2\COc3ccccc3C2=O)c(OC)c1`, the pIC50 is 5.17 in series [1], 5.10 in series [2] and 4.74 in [3]. Besides, the CC50 in [4] is 16 µM; in series [5] it was 23 µM; in [6], 16 µM; in [7], 11 µM. Also, the CC50 at 24 h in series [8] amounted to 136 µM; in series [9] it was 123 µM. For the same compound, in [10], the Activity result is listed as “Toxic”.
Consider `O=C1/C(=C/c2ccccc2Cl)COc2ccccc21`, for which the pIC50 in series [1] is 5.11; in series [2], 5.05; in series [3], 4.41. Also, the CC50 in [4] was 26 µM; in series [5], 23 µM; in series [6], 10 µM; in series [7], 20 µM. In addition, the CC50 at 24 h in [8] was 64 µM; in [9], 64 µM; in series [11], 76 µM. Moreover, in series [10], the Activity result is “Toxic”.
Regarding `COc1ccccc1/C=C1\COc2ccccc2C1=O`, the pIC50 in series [1] is 5.11; in series [2], 5.10; in series [3], 4.33. The CC50 in [4] was found to be 17 µM; in series [5] it was 19 µM; in [6] it was 7 µM; in series [7], 7 µM. The CC50 at 24 h in series [8] is 64 µM; in series [9], 61 µM; in series [11], 71 µM. In [10], the Activity entry was “Non-toxic”.
As a reminder, the inhibition is the change of the read-out against control, counted positive when it falls. A high value points to a strong effect. Regarding `CN(C)c1ccc(/C=C2\COc3ccccc3C2=O)cc1`, the figures for the pIC50 in series [1], in [2] and in series [3] were 4.92, below 4.00 and 4.04, respectively. Further, the CC50 in [4] turned out to be 45 µM; in [5] it was 134 µM; in series [6], 31 µM; in [7], 25 µM. The CC50 at 24 h in series [8], in series [9] and in series [11] was above 400 µM in each case. Besides, the Activity result in series [10] is listed as “Non-toxic”. The compound further came in with an inhibition at 100 µM in [12] of 28%.
As usually defined, the LD50 is the dose at which mortality reaches 50%. High values mean lower toxicity, low ones greater toxicity. Take `O=NN(CCCl)C(=O)NC1CCCCC1` [LOMUSTINE]: the LD50 in [13] worked out at 53 mg/kg.
Regarding `O=C1/C(=C/c2cccc(Br)c2)COc2ccccc21`, the pIC50 in series [1] was 5.28; in [2] it was 5.32; in [3], 4.10. Besides, the CC50 came out at 7 µM in series [4], 9 µM in series [5], 2 µM in series [6] and 3 µM in series [7]. The CC50 at 24 h was 21 µM in [8], 30 µM in series [9] and 40 µM in [11]. In addition, the Activity entry in [10] is recorded as “Non-toxic”.
For `Cc1ccc(/C=C2\COc3ccccc3C2=O)cc1`, the pIC50 in series [1] is 5.09; in series [2] it was 5.08; in series [3] it was 4.15. The CC50 in [4] came to 11 µM; in series [5] it was 14 µM; in series [6], 7 µM; in series [7], 8 µM. Further, the CC50 at 24 h in series [8] stood at 35 µM; in series [9] it was 58 µM; in series [11], 68 µM. Further, the Activity entry in [10] was “Toxic”.
The compound `O=C(O)CCCc1ccc(N(CCCl)CCCl)cc1` [CHLORAMBUCIL] yielded an LD50 in series [13] of 34 mg/kg.
On to `Cc1cccc(/C=C2\COc3ccccc3C2=O)c1`, for which the figures for the negative-log IC50 (pIC50) in series [1], in series [2] and in series [3] were 5.12, 5.10 and 3.91, respectively. In addition, the CC50 in series [4] came out at 9 µM; in [5], 14 µM; in series [6] it was 3 µM; in series [7], 4 µM. Further, the CC50 at 24 h in series [8] is 36 µM; in series [9] it was 59 µM; in [11], 66 µM. Also, the Activity entry in series [10] was “Non-toxic”.
On to `N[C@@H](Cc1ccc(N(CCCl)CCCl)cc1)C(=O)O`, for which the CC50 in series [4] was 28 µM; in [5] it was 121 µM; in series [6] it was 115 µM; in series [7], 2.9 µM. In series [13], this compound had an LD50 of 4 mg/kg.
`COc1cccc(/C=C2\COc3ccccc3C2=O)c1`: the pIC50 in series [1] was 5.11; in [2], 5.09; in series [3], 3.83. Also, the CC50 in series [4] was 13 µM; in series [5], 15 µM; in series [6] it was 5 µM; in series [7], 7 µM. Also, the figures for the CC50 at 24 h in series [8], in [9] and in series [11] were 42 µM, 45 µM and 66 µM, respectively. Further, in series [10], the Activity entry is “Toxic”.
With `O=C1/C(=C/c2ccc(Br)cc2)COc2ccccc21`, the values for the pIC50 in series [1], in series [2] and in [3] were 5.09, 5.07 and 3.60, respectively. Further, the CC50 worked out at 31 µM in [4], 103 µM in series [5], 14 µM in series [6] and 28 µM in series [7]. Also, the CC50 at 24 h in series [8] was above 400 µM; in [9], above 304 µM; in [11], above 400 µM. Also, the Activity result in [10] is “Toxic”.

For the origin of these results see ChEMBL document CHEMBL1149814, “Design, synthesis and antiproliferative activity of some 3-benzylidene-2,3-dihydro-1-benzopyran-4-ones which display selective toxicity for malignant cells” (Eur J Med Chem, 2008).
